Here are results for seven compounds from PMC7181320 (ACS Central Science, 2020).

For data set [1], the target named is N-His6-FhuD2 (Staphylococcus aureus, UniProt Q7BGA5). Kind of data set: Intrinsic Trp fluorescence quenching binding assay, wild-type N-His6-FhuD2. The arrangement: species or system S. aureus. An outline of the steps: (§1)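 Purified SBP constructs, truncated with an N-terminal His6 tag replacing the signal peptide. Binding of the fluorescent desferrioxamine probe, in metal-free and ferric forms, was read as quenching of the protein's intrinsic Trp fluorescence.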

Data set [2] has as its target N-His6-YxeB (Bacillus subtilis, UniProt P54941). Kind of data set: Intrinsic Trp fluorescence quenching binding assay, wild-type N-His6-YxeB. The arrangement: species or system B. subtilis. An outline of the steps: as §1
Data set [3] deals with Y256F N-His6-FhuD2 (Staphylococcus aureus, UniProt Q7BGA5, Y280F). Kind of data set: Intrinsic Trp fluorescence quenching binding assay, FhuD2 mutant Y256F. The arrangement: species or system S. aureus.
Data set [4] addresses Y106F N-His6-FhuD2 (Staphylococcus aureus, UniProt Q7BGA5, Y130F). Kind of data set: Intrinsic Trp fluorescence quenching binding assay, FhuD2 mutant Y106F. Conditions: FhuD2 variant Y106F. The arrangement: species or system S. aureus.
Data set [5] has as its target T1, R175A N-His6-FhuD2 (Staphylococcus aureus, UniProt Q7BGA5, R199A).
T1 sequence (Q7BGA5 25-302 R199A): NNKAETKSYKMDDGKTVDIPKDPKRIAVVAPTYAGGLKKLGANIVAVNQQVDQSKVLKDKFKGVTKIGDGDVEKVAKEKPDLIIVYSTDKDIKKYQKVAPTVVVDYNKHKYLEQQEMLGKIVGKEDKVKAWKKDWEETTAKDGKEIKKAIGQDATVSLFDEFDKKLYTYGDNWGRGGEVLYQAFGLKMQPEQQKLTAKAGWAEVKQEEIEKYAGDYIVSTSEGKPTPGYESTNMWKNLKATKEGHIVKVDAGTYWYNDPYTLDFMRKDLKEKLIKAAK
Kind of data set: Intrinsic Trp fluorescence quenching binding assay, FhuD2 mutant R175A. The arrangement: species or system S. aureus. The conditions noted are these: FhuD2 variant R175A.

Data set [6] concerns the target T2, W255A N-His6-FhuD2 (Staphylococcus aureus, UniProt Q7BGA5, W279A).
T2 sequence (Q7BGA5 25-302 W279A): T1 sequence (Q7BGA5 25-302 R199A)
Kind of data set: Intrinsic Trp fluorescence quenching binding assay, FhuD2 mutant W255A. The arrangement: species or system S. aureus. Conditions: FhuD2 variant W255A.

The target in data set [7] is T3, Y254F N-His6-FhuD2 (Staphylococcus aureus, UniProt Q7BGA5, Y278F).
T3 sequence (Q7BGA5 25-302 Y278F): T1 sequence (Q7BGA5 25-302 R199A)
Kind of data set: Intrinsic Trp fluorescence quenching binding assay, FhuD2 mutant Y254F. The conditions noted are these: FhuD2 variant Y254F. The arrangement: species or system S. aureus.

In data set [8] the target is T4, Y167F N-His6-FhuD2 (Staphylococcus aureus, UniProt Q7BGA5, Y191F).
T4 sequence (Q7BGA5 25-302 Y191F): T1 sequence (Q7BGA5 25-302 R199A)
Kind of data set: Intrinsic Trp fluorescence quenching binding assay, FhuD2 mutant Y167F. Conditions: FhuD2 variant Y167F. The arrangement: species or system S. aureus.

Data set [9] concerns the target T5, Y169F N-His6-FhuD2 (Staphylococcus aureus, UniProt Q7BGA5, Y193F).
T5 sequence (Q7BGA5 25-302 Y193F): T1 sequence (Q7BGA5 25-302 R199A)
Kind of data set: Intrinsic Trp fluorescence quenching binding assay, FhuD2 mutant Y169F. The conditions noted are these: FhuD2 variant Y169F. The arrangement: species or system S. aureus.

Data set [10] concerns the target T6, W173A N-His6-FhuD2 (Staphylococcus aureus, UniProt Q7BGA5, W197A).
T6 sequence (Q7BGA5 25-302 W197A): T1 sequence (Q7BGA5 25-302 R199A)
Kind of data set: Intrinsic Trp fluorescence quenching binding assay, FhuD2 mutant W173A. The arrangement: species or system S. aureus. The conditions noted are these: FhuD2 variant W173A.

In data set [11] the target is T7, FhuD2 (Staphylococcus aureus, UniProt Q7BGA5). Kind of data set: Intrinsic Trp fluorescence quenching. The format is binding. The conditions noted are these: read-out: app Kd; SD, n = 2.
The target in data set [12] is Y256F (Staphylococcus aureus, UniProt Q7BGA5, Y280F). Kind of data set: Intrinsic Trp fluorescence quenching. It is filed as binding. Conditions: read-out: app Kd; SD, n = 2.
The target in data set [13] is Y106F (Staphylococcus aureus, UniProt Q7BGA5, Y130F). Kind of data set: Intrinsic Trp fluorescence quenching. The format is binding. The conditions noted are these: read-out: app Kd; SD, n = 2.
Data set [14] addresses W255A (Staphylococcus aureus, UniProt Q7BGA5, W279A). Kind of data set: Intrinsic Trp fluorescence quenching. The format is binding. Conditions: read-out: app Kd; SD, n = 2.
Data set [15] addresses Y169F (Staphylococcus aureus, UniProt Q7BGA5, Y193F). Kind of data set: Intrinsic Trp fluorescence quenching. It is filed as binding. Conditions: read-out: app Kd; SD, n = 2.
Data set [16] concerns the target W173A (Staphylococcus aureus, UniProt Q7BGA5, W197A). Kind of data set: Intrinsic Trp fluorescence quenching. The format is binding. The conditions noted are these: read-out: app Kd; SD, n = 2.
Data set [17] concerns FhuD2. Kind of data set: FhuD2-catalyzed iron exchange from holo-Tf to DFO-NBD with additives. The format is biochemical, S. aureus. The conditions noted are these: 25 mM additive, 4 μM holo-Tf, 2 μM DFO-NBD. The procedure, abridged: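 FhuD2 is a truncated S. aureus construct with the N-terminal signal peptide replaced by an N-terminal His6 tag, used at 100 nM with holo-transferrin as iron donor. The reaction is started by adding the DFO-NBD probe, and fluorescence (ex 475 nm, em 560 nm) is monitored continuously. Quenching is expressed as percentage change relative to a control containing DFO-NBD and FhuD2 without iron donor.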

Data set [18] has as its target FhuD2 Y256F (S. aureus). Kind of data set: other fluorescence titration.
For data set [19], the system named is SBPs (FhuD2 or YxeB). It is filed as biochemical, S. aureus and B. subtilis. The conditions noted are these: SBP-catalyzed exchange, FhuD2 and YxeB. The procedure, abridged: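 Truncated SBPs (FhuD2 or YxeB), each expressed with an N-terminal His6 tag in place of the signal peptide, at 100 nM with 4 μM ferric donor (FOB, FOE or human holo-transferrin). Started by adding 2 μM DFO-NBD probe, then fluorescence followed continuously (ex 475 nm; em 565 nm). Percent change in relative emission taken at 15 min against a matching no-SBP reaction.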

Data set [20] is described as follows: Apparent KFe measurement by EDTA competition assay. The format is physicochemical. Conditions: 1.2 equiv EDTA, HEPES buffer pH 7.4. An outline of the steps:
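Ferric siderophore (ferrioxamine B or E) treated with 1.2 equiv EDTA, with or without stoichiometric FhuD2. Remaining ferric siderophore is followed continuously by absorbance at 427 nm and expressed as relative percentage remaining. Apparent log KFe is calculated from the decay plots. At least two independent trials are run, with standard deviations reported.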

In data set [21] the target is R175A (Staphylococcus aureus, UniProt Q7BGA5, R199A). Kind of data set: Intrinsic Trp fluorescence quenching. The format is binding. Conditions: read-out: app Kd; SD, n = 2.
Data set [22] addresses Y254F (Staphylococcus aureus, UniProt Q7BGA5, Y278F). Kind of data set: Intrinsic Trp fluorescence quenching. The format is binding. Conditions: read-out: app Kd; SD, n = 2.
In data set [23] the target is T7, FhuD2. Kind of data set: Intrinsic Trp fluorescence quenching. It is filed as binding. Conditions: read-out: app Kd; SD, n = 2; cited from earlier work.
The conditions of data set [24]: 25 °C; cited from earlier work.

“Also recorded” adds a separate entry of the source. Read-outs that look alike come from different tables or passages of the source.

Chain of N-His6-YxeB (P54941 21-321): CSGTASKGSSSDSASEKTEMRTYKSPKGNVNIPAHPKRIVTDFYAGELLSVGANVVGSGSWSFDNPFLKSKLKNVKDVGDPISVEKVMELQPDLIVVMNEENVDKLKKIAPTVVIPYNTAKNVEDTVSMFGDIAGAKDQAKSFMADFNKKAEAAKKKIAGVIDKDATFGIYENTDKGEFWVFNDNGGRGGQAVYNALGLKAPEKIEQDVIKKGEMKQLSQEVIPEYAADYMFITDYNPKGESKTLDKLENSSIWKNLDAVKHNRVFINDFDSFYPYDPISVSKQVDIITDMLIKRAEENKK
Chain of human holo-transferrin (P02787 20-698): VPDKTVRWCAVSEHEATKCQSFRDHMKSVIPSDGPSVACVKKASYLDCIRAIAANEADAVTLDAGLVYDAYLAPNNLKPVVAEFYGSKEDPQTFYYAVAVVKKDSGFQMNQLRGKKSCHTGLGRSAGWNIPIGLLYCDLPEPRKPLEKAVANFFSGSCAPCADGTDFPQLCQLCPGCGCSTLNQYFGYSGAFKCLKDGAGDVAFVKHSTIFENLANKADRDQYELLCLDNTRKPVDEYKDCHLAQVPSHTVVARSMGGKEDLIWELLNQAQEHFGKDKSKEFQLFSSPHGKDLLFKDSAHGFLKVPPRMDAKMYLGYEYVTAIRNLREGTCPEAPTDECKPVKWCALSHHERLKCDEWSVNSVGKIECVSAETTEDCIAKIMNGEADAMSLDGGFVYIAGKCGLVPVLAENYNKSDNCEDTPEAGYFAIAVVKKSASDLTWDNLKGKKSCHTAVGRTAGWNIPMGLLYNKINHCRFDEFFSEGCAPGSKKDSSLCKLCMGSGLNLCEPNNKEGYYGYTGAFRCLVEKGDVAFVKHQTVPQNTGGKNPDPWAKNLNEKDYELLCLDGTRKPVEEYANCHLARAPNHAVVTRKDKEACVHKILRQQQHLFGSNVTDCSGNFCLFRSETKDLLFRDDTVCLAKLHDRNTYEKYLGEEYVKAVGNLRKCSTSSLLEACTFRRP

Take `CC(=O)N(O)CCCCCNC(=O)CCC(=O)N(O)CCCCCNC(=O)CCC(=O)N(O)CCCCCN` [DFOB, desferrioxamine B]: the Kd was 90 ± 10 nM in data set [1]; 30 ± 20 nM in [2]; 80 ± 30 nM in data set [3]; 80 ± 20 nM in [4] (app Kd); 40 ± 9 nM in [5] (app Kd); 60 ± 20 nM in [6] (app Kd). In addition, the Kd in [7] (app Kd) was 50 ± 10 nM; in data set [8] (app Kd), 60 ± 9 nM; in data set [9] (app Kd), 70 ± 10 nM; in [10] (app Kd) it was 100 ± 50 nM.
As for `O=C1CCC(=O)N(O)CCCCCNC(=O)CCC(=O)N(O)CCCCCNC(=O)CCC(=O)N(O)CCCCCN1.[Fe+3]` [FOE, ferrioxamine E], the Kd was determined as 50 ± 6 nM in [11]; 40 ± 20 nM in [12]; 80 ± 10 nM in data set [13]; 30 ± 9 nM in data set [14]; 20 ± 2 nM in [15]; 90 ± 30 nM in data set [16].
Turning to `O=C([O-])O.[Na+]` [NaHCO3], in [17], the “effect on FhuD2-catalyzed exchange of iron from holo-Tf to DFO-NBD” value is “no apparent effect”.
The compound “human holo-transferrin (from UniProt P02787 20-698) (natural protein)” yielded a Kd in data set [18] of 70 nM.
As to `CC(=O)N([O-])CCCCCNC(=O)CCC(=O)N([O-])CCCCCNC(=O)CCC(=O)N([O-])CCCCCN.[Fe+3]` [FOB, ferrioxamine B], the Kd in data set [3] (read-out: app Kd, FhuD2 variant Y256F) is 60 ± 10 nM; in data set [4] (read-out: app Kd), 40 ± 8 nM; in [6] (read-out: app Kd) it was 60 ± 50 nM; in data set [7] (read-out: app Kd), 10 ± 2 nM; in data set [8] (read-out: app Kd), 40 ± 6 nM; in [9] (read-out: app Kd), 40 ± 9 nM. In addition, the Kd in data set [10] (read-out: app Kd) is 60 ± 8 nM; in [12], 60 ± 10 nM; in data set [13], 40 ± 8 nM; in data set [21] it was 30 ± 9 nM; in [22], 10 ± 2 nM; in data set [15], 40 ± 9 nM. In [23], the Kd is 30 ± 6 nM. The “ability to serve as ferric iron donor to DFO-NBD” value in data set [19] was “serve as a donor of ferric iron; also recorded: serve as iron donor substrates”. Further, the “apparent log KFe” value in data set [20] (1:1 stoichiometric complex with FhuD2) was found to be 28.5 ± 0.1; in data set [20] (no FhuD2) it was 30.3 ± 0.4.
With “transferrin: human ferric holo-transferrin, host iron source and iron donor substrate”, the Kd in data set [5] (read-out: app Kd) was 110 ± 30 nM; in data set [6] (read-out: app Kd), 110 ± 80 nM; in data set [7] (read-out: app Kd), 90 ± 20 nM; in data set [8] (read-out: app Kd) it was 80 ± 20 nM; in data set [9] (read-out: app Kd) it was 110 ± 20 nM; in [10] (read-out: app Kd), 140 ± 30 nM. In addition, in [24], the “log KFe” value was “≈ 22”.
Turning to `CC(=O)N([O-])CCCCCNC(=O)CCC(=O)N([O-])CCCCCNC(=O)CCC(=O)N([O-])CCCCCNc1ccc([N+](=O)[O-])c2nonc12.[Fe+3]` [FO-NBD, ferrioxamine B-2-(4-nitro-2,1,3-benzoxadiazol-7-yl) conjugate], the “app Kd” value is “nanomolar affinity” in [1] (wild-type N-His6-FhuD2 100 nM, TBS buffer pH 7.4, one site binding model) and “nanomolar affinity” in data set [2] (wild-type N-His6-YxeB 100 nM, TBS buffer pH 7.4, one site binding model). The “apparent log KFe” value in [20] (no FhuD2) came out at 30.8 ± 0.3.
